# According to ChEMBL document CHEMBL3046938, “Synthesis and fungicidal activity of novel 2-oxocycloalkylsulfonylureas” (J Agric Food Chem, 2005):
# What was measured:
# Fusarium graminearum [1] = assay: Fungicidal activity against Fusarium graminearum assessed as mycelial growth inhibition in potato dextrose agar at 50 ug/mL at 24 +/- 0.5 degC; assay type: functional
# Summary of the method: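 Single-concentration screen against G. zeae by mycelium growth rate test. Compound in acetone was mixed into PDA at 50 μg/mL, fungus cakes were placed on the plates and grown at 24 ± 0.5 °C, with an acetone blank and three replicates. Percent inhibition was recorded.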
# Rhizoctonia solani = assay: Fungicidal activity against Rhizoctonia solani assessed as mycelial growth inhibition in potato dextrose agar at 24 +/- 0.5 degC; assay type: functional, organism-based
# Summary of the method: (§1)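 Mycelium growth rate test. Compounds in acetone were mixed into PDA at 100, 50, 25, 12.5 and 6.25 μg/mL, fungus cakes were placed on the plates and grown at 24 ± 0.5 °C, with an acetone blank and three replicates. Inhibition rates were measured, and EC50 and EC90 were estimated by logit analysis.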
# [2] = tested on: Fusarium oxysporum f. sp. vasinfectum; assay: Fungicidal activity against Fusarium oxysporum f. sp. vasinfectum assessed as mycelial growth inhibition in potato dextrose agar at 24 +/- 0.5 degC; assay type: functional, organism-based; summary of the method: as §1
# Botrytis cinerea = assay: Fungicidal activity against Botryotinia fuckeliana assessed as mycelial growth inhibition in potato dextrose agar at 24 +/- 0.5 degC; assay type: functional, organism-based; summary of the method: as §1
# Pythium aphanidermatum = assay: Fungicidal activity against Pythium aphanidermatum assessed as mycelial growth inhibition in potato dextrose agar at 24 +/- 0.5 degC; assay type: functional, organism-based; summary of the method: as §1
# Fusarium graminearum [3] = assay: Fungicidal activity against Fusarium graminearum assessed as mycelial growth inhibition in potato dextrose agar at 24 +/- 0.5 degC; assay type: functional, organism-based; summary of the method: as §1
# [4] = tested on: Colletotrichum orbiculare; assay: Fungicidal activity against Colletotrichum orbiculare assessed as mycelial growth inhibition in potato dextrose agar at 24 +/- 0.5 degC; assay type: functional, organism-based; summary of the method: as §1
# Verticillium dahliae = assay: Fungicidal activity against Verticillium dahliae assessed as mycelial growth inhibition in potato dextrose agar at 24 +/- 0.5 degC; assay type: functional, organism-based; summary of the method: as §1
smiles,measurement,setting,value
O=C(NC1CCCCCCCCCCC(=O)OCCC1)NS(=O)(=O)C1CCCCCCCCCCC1=O (stereo not drawn),inhibition at 50 µg/mL,Fusarium graminearum [1],26.1%
Cc1ccnc(NC(=O)NS(=O)(=O)C2CCCCCCCCCCC2=O)n1 (stereo not drawn),inhibition at 50 µg/mL,Fusarium graminearum [1],18.1%
COc1cc(Cl)nc(NC(=O)NS(=O)(=O)C2CCCCCCCCCCC2=O)n1 (stereo not drawn),inhibition at 50 µg/mL,Fusarium graminearum [1],34.5%
COc1cc(OC)nc(NC(=O)NS(=O)(=O)C2CCCCCCCCCCC2=O)n1 (stereo not drawn),inhibition at 50 µg/mL,Fusarium graminearum [1],26.5%
Cc1cc(C)nc(NC(=O)NS(=O)(=O)C2CCCCCCCCCCC2=O)n1 (stereo not drawn),inhibition at 50 µg/mL,Fusarium graminearum [1],18.1%
CCc1cc(CC)nc(NC(=O)NS(=O)(=O)C2CCCCCCCCCCC2=O)n1 (stereo not drawn),inhibition at 50 µg/mL,Fusarium graminearum [1],55.6%
CCCc1cc(CCC)nc(NC(=O)NS(=O)(=O)C2CCCCCCCCCCC2=O)n1 (stereo not drawn),inhibition at 50 µg/mL,Fusarium graminearum [1],34.5%
CC(C)c1cc(C(C)C)nc(NC(=O)NS(=O)(=O)C2CCCCCCCCCCC2=O)n1 (stereo not drawn),inhibition at 50 µg/mL,Fusarium graminearum [1],55.6%
Cc1ccc(NC(=O)NS(=O)(=O)C2CCCCCCCCCCC2=O)cc1 (stereo not drawn),inhibition at 50 µg/mL,Fusarium graminearum [1],34.5%
COc1ccc(NC(=O)NS(=O)(=O)C2CCCCCCCCCCC2=O)cc1 (stereo not drawn),inhibition at 50 µg/mL,Fusarium graminearum [1],18.1%
O=C(Nc1ccc(Cl)cc1)NS(=O)(=O)C1CCCCCCCCCCC1=O (stereo not drawn),inhibition at 50 µg/mL,Fusarium graminearum [1],49%
O=C(Nc1ccccc1Cl)NS(=O)(=O)C1CCCCCCCCCCC1=O (stereo not drawn),inhibition at 50 µg/mL,Fusarium graminearum [1],49%
O=C(Nc1ccc(F)cc1)NS(=O)(=O)C1CCCCCCCCCCC1=O (stereo not drawn),inhibition at 50 µg/mL,Fusarium graminearum [1],18.1%
O=C(Nc1ccc(Cl)c(Cl)c1)NS(=O)(=O)C1CCCCCCCCCCC1=O (stereo not drawn),inhibition at 50 µg/mL,Fusarium graminearum [1],55.6%
O=C(Nc1cc(Cl)ccc1Cl)NS(=O)(=O)C1CCCCCCCCCCC1=O (stereo not drawn),EC50,Rhizoctonia solani,38.9 µg/mL
same,EC90,Rhizoctonia solani,106 µg/mL
same,EC50,[2],19.5 µg/mL
same,EC90,[2],53.8 µg/mL
same,EC50,Botrytis cinerea,7.8 µg/mL
same,EC90,Botrytis cinerea,33.8 µg/mL
same,EC50,Pythium aphanidermatum,16.7 µg/mL
same,EC90,Pythium aphanidermatum,49.9 µg/mL
same,EC50,Fusarium graminearum [3],31.5 µg/mL
same,EC90,Fusarium graminearum [3],169 µg/mL
same,EC50,[4],13.5 µg/mL
same,EC90,[4],64.3 µg/mL
same,inhibition at 50 µg/mL,Fusarium graminearum [1],81.6%
same,EC50,Verticillium dahliae,22 µg/mL
same,EC90,Verticillium dahliae,142 µg/mL
Cc1cccc(NC(=O)NS(=O)(=O)C2CCCCCCCCCCC2=O)c1 (stereo not drawn),inhibition at 50 µg/mL,Fusarium graminearum [1],34.5%
Cc1ccc(NC(=O)NS(=O)(=O)C2CCCCCCCCCCC2=O)cc1C (stereo not drawn),EC50,Rhizoctonia solani,112 µg/mL
same,EC90,Rhizoctonia solani,556 µg/mL
same,EC50,[2],24 µg/mL
same,EC90,[2],98 µg/mL
same,EC50,Botrytis cinerea,9.57 µg/mL
same,EC90,Botrytis cinerea,35.9 µg/mL
same,EC50,Pythium aphanidermatum,33.5 µg/mL
same,EC90,Pythium aphanidermatum,124 µg/mL
same,EC50,Fusarium graminearum [3],39 µg/mL
same,EC90,Fusarium graminearum [3],176 µg/mL
same,EC50,[4],30.4 µg/mL
same,EC90,[4],105 µg/mL
same,inhibition at 50 µg/mL,Fusarium graminearum [1],77.3%
same,EC50,Verticillium dahliae,33.7 µg/mL
same,EC90,Verticillium dahliae,484 µg/mL
O=C(Nc1cccc([N+](=O)[O-])c1)NS(=O)(=O)C1CCCCCCCCCCC1=O (stereo not drawn),inhibition at 50 µg/mL,Fusarium graminearum [1],18.1%
O=C(Nc1cccc(Cl)c1)NS(=O)(=O)C1CCCCCCCCCCC1=O (stereo not drawn),inhibition at 50 µg/mL,Fusarium graminearum [1],42%
CC(=O)c1ccc(NC(=O)NS(=O)(=O)C2CCCCCCCCCCC2=O)cc1 (stereo not drawn),inhibition at 50 µg/mL,Fusarium graminearum [1],9.3%
O=C1CCCCCCCCCCC1S(=O)(=O)Nc1ccc(Cl)cc1 (stereo not drawn),EC50,Rhizoctonia solani,6.82 µg/mL
same,EC90,Rhizoctonia solani,57 µg/mL
same,EC50,[2],24.6 µg/mL
same,EC90,[2],293 µg/mL
same,EC50,Botrytis cinerea,7.62 µg/mL
same,EC90,Botrytis cinerea,39 µg/mL
same,EC50,Pythium aphanidermatum,17.6 µg/mL
same,EC90,Pythium aphanidermatum,59.6 µg/mL
same,EC50,Fusarium graminearum [3],30 µg/mL
same,EC90,Fusarium graminearum [3],414 µg/mL
same,EC50,[4],13.8 µg/mL
same,EC90,[4],54.8 µg/mL
same,inhibition at 50 µg/mL,Fusarium graminearum [1],72.6%
same,EC50,Verticillium dahliae,10.2 µg/mL
same,EC90,Verticillium dahliae,55.3 µg/mL
O=C(Nc1cc(Cl)ccc1Cl)NS(=O)(=O)C1CCCCCC1=O (stereo not drawn),inhibition at 50 µg/mL,Fusarium graminearum [1],18.1%
Cc1ccc(NC(=O)NS(=O)(=O)C2CCCCCC2=O)c(C)c1 (stereo not drawn),inhibition at 50 µg/mL,Fusarium graminearum [1],9.3%
COc1cc(OC)nc(NC(=O)NS(=O)(=O)C2CCCCCC2=O)n1 (stereo not drawn),inhibition at 50 µg/mL,Fusarium graminearum [1],18.1%
O=C(Nc1ccc(Cl)cc1)NS(=O)(=O)C1CCCCCC1=O (stereo not drawn),inhibition at 50 µg/mL,Fusarium graminearum [1],18.1%
Cc1ccc(NC(=O)NS(=O)(=O)C2CCCCCC2=O)cc1 (stereo not drawn),inhibition at 50 µg/mL,Fusarium graminearum [1],18.1%
O=C(Nc1ccc(Cl)c(Cl)c1)NS(=O)(=O)C1CCCCCC1=O (stereo not drawn),inhibition at 50 µg/mL,Fusarium graminearum [1],18.1%
O=C(Nc1cc(Cl)ccc1Cl)NS(=O)(=O)C1CCCCC1=O (stereo not drawn),inhibition at 50 µg/mL,Fusarium graminearum [1],26.5%
Cc1ccc(NC(=O)NS(=O)(=O)C2CCCCC2=O)c(C)c1 (stereo not drawn),inhibition at 50 µg/mL,Fusarium graminearum [1],26.5%
COc1cc(OC)nc(NC(=O)NS(=O)(=O)C2CCCCC2=O)n1 (stereo not drawn),inhibition at 50 µg/mL,Fusarium graminearum [1],18.1%
O=C(Nc1ccc(Cl)cc1)NS(=O)(=O)C1CCCCC1=O (stereo not drawn),inhibition at 50 µg/mL,Fusarium graminearum [1],18.1%
Cc1ccc(NC(=O)NS(=O)(=O)C2CCCCC2=O)cc1 (stereo not drawn),inhibition at 50 µg/mL,Fusarium graminearum [1],18.1%
O=C(Nc1ccc(Cl)c(Cl)c1)NS(=O)(=O)C1CCCCC1=O (stereo not drawn),inhibition at 50 µg/mL,Fusarium graminearum [1],18.1%
COC(=O)Nc1nc2ccccc2[nH]1 [CARBENDAZIM],EC50,Rhizoctonia solani,1.41 µg/mL
same,EC90,Rhizoctonia solani,2.82 µg/mL
same,EC50,[2],0.54 µg/mL
same,EC90,[2],2.98 µg/mL
same,EC50,Pythium aphanidermatum,20.4 µg/mL
same,EC90,Pythium aphanidermatum,75.9 µg/mL
same,EC50,Fusarium graminearum [3],1.95 µg/mL
same,EC90,Fusarium graminearum [3],4.46 µg/mL
same,EC50,[4],39.8 µg/mL
same,EC90,[4],200 µg/mL
same,EC50,Verticillium dahliae,18.2 µg/mL
same,EC90,Verticillium dahliae,93.3 µg/mL
CC12CC1(C)C(=O)N(c1cc(Cl)cc(Cl)c1)C2=O (stereo not drawn) [PROCYMIDONE],EC90,Botrytis cinerea,5.75 µg/mL
